# Measured values reported in article PMC10937199 (ESMO Open, 2024).
# Where two headings read alike, the source gives them in different places.
# Tests used:
# [1] = tested on: patients with advanced solid tumors; assay: Safety; type: in vivo, human; conditions: Part A
# DNA-PK = conditions: previous studies; cited from earlier work
# advanced solid tumors [2] = assay: Best overall response per RECIST version 1.1, Part FE; type: in vivo, human
# advanced solid tumors [3] = assay: Disease control by baseline PD-L1 and DNA-PK immunohistochemistry; type: in vivo, human
# Method in brief: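 Immunohistochemistry on pretreatment archival tumor tissue; in Parts A and B, fresh samples were taken when no archival tissue was available. DNA-PK staining was scored as an H-score combining prevalence and staining intensity, then related to disease control.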
# [4] = tested on: patients with advanced solid tumors; conditions: Part A
compound,measurement,setting,value
COc1ccc([C@@H](O)c2cc(-c3ncnc4cc(N5CCOCC5)ccc34)c(F)cc2Cl)nn1 [Peposertib],Serious TEAE,"[1]; 400 mg b.i.d., all grade",4 (100.0) n (%)
same,"Serious TEAE, peposertib related","[1]; 400 mg b.i.d., all grade",3 (75.0) n (%)
same,"Serious TEAE, treatment related","[1]; 400 mg b.i.d., all grade",3 (75.0) n (%)
same,TEAE,"[1]; 400 mg b.i.d., all grade",4 (100.0) n (%)
same,"TEAE, peposertib related","[1]; 400 mg b.i.d., all grade",4 (100.0) n (%)
same,"TEAE, treatment related","[1]; 400 mg b.i.d., all grade",4 (100.0) n (%)
same,TEAEs leading to death,"[1]; 400 mg b.i.d., all grade",0 n (%)
same,Treatment-related AE leading to death,"[1]; 400 mg b.i.d., all grade",0 n (%)
same,IRR,"[1]; 400 mg b.i.d., grade ≥3",0 n (%)
same,Immune-related AE,"[1]; 400 mg b.i.d., grade ≥3",1 (25.0) n (%)
same,Serious TEAE,"[1]; 400 mg b.i.d., grade ≥3",4 (100.0) n (%)
same,"Serious TEAE, peposertib related","[1]; 400 mg b.i.d., grade ≥3",3 (75.0) n (%)
same,"Serious TEAE, treatment related","[1]; 400 mg b.i.d., grade ≥3",3 (75.0) n (%)
same,TEAE,"[1]; 400 mg b.i.d., grade ≥3",4 (100.0) n (%)
same,"TEAE, peposertib related","[1]; 400 mg b.i.d., grade ≥3",4 (100.0) n (%)
same,"TEAE, treatment related","[1]; 400 mg b.i.d., grade ≥3",4 (100.0) n (%)
same,TEAEs leading to death,"[1]; 400 mg b.i.d., grade ≥3",0 n (%)
same,Treatment-related AE leading to death,"[1]; 400 mg b.i.d., grade ≥3",0 n (%)
same,Discontinuation of all study treatments due to AEs,[1]; all dose levels,11 (37.9%)
same,Peposertib-related TEAE: fatigue,[1]; all dose levels,8 (27.6%)
same,Peposertib-related TEAE: nausea,[1]; all dose levels,9 (31.0%)
same,Peposertib-related TEAE: vomiting,[1]; all dose levels,9 (31.0%)
same,DNA-PK inhibition,DNA-PK,time- and concentration-dependent manner
same,Best overall response of stable disease (SD) or non-CR/non-PD,advanced solid tumors [2]; all dose levels,33.3%
same,Patients with a PR,"advanced solid tumors [2]; all patients, response at 200 mg b.i.d.",one of nine
same,Patients with SD among PD-L1+ tumors,advanced solid tumors [3]; Part A,two of seven
same,Patients with SD among PD-L1− tumors,advanced solid tumors [3]; Part A,two of 17
same,Patients with SD among PD-L1+ tumors,advanced solid tumors [3]; Part B,two of seven
same,Patients with SD among PD-L1− tumors,advanced solid tumors [3]; Part B,three of nine
same,Association between DNA-PK H-score and disease control,"advanced solid tumors [3]; Parts A, B and FE",No association
same,DLT by preferred term: Acute kidney injury,[4]; 100 mg b.i.d.,0 n (%)
same,DLT by preferred term: Febrile neutropenia,[4]; 100 mg b.i.d.,0 n (%)
same,DLT by preferred term: Neutropenia,[4]; 100 mg b.i.d.,0 n (%)
same,DLT by preferred term: Neutrophil count decreased,[4]; 100 mg b.i.d.,0 n (%)
same,DLT by preferred term: Pneumonitis,[4]; 100 mg b.i.d.,0 n (%)
same,DLT by preferred term: Pyrexia,[4]; 100 mg b.i.d.,0 n (%)
same,DLT by preferred term: Rash,[4]; 100 mg b.i.d.,0 n (%)
same,DLTs per patient: 1,[4]; 100 mg b.i.d.,0 n (%)
same,DLTs per patient: 2,[4]; 100 mg b.i.d.,0 n (%)
same,DLTs per patient: ≥3,[4]; 100 mg b.i.d.,0 n (%)
same,Patients with DLT,[4]; 100 mg b.i.d.,0 n (%)
same,DLT by preferred term: Acute kidney injury,[4]; 200 mg b.i.d.,0 n (%)
same,DLT by preferred term: Febrile neutropenia,[4]; 200 mg b.i.d.,0 n (%)
same,DLT by preferred term: Neutropenia,[4]; 200 mg b.i.d.,0 n (%)
same,DLT by preferred term: Neutrophil count decreased,[4]; 200 mg b.i.d.,0 n (%)
same,DLT by preferred term: Pneumonitis,[4]; 200 mg b.i.d.,0 n (%)
same,DLT by preferred term: Pyrexia,[4]; 200 mg b.i.d.,0 n (%)
same,DLT by preferred term: Rash,[4]; 200 mg b.i.d.,0 n (%)
same,DLTs per patient: 1,[4]; 200 mg b.i.d.,0 n (%)
same,DLTs per patient: 2,[4]; 200 mg b.i.d.,0 n (%)
same,DLTs per patient: ≥3,[4]; 200 mg b.i.d.,0 n (%)
same,Patients with DLT,[4]; 200 mg b.i.d.,0 n (%)
same,DLT by preferred term: Acute kidney injury,[4]; 250 mg b.i.d.,0 n (%)
same,DLT by preferred term: Febrile neutropenia,[4]; 250 mg b.i.d.,0 n (%)
same,DLT by preferred term: Neutropenia,[4]; 250 mg b.i.d.,0 n (%)
same,DLT by preferred term: Neutrophil count decreased,[4]; 250 mg b.i.d.,0 n (%)
same,DLT by preferred term: Pneumonitis,[4]; 250 mg b.i.d.,1 (50.0) n (%)
same,DLT by preferred term: Pyrexia,[4]; 250 mg b.i.d.,0 n (%)
same,DLT by preferred term: Rash,[4]; 250 mg b.i.d.,0 n (%)
same,DLTs per patient: 1,[4]; 250 mg b.i.d.,1 (50.0) n (%)
same,DLTs per patient: 2,[4]; 250 mg b.i.d.,0 n (%)
same,DLTs per patient: ≥3,[4]; 250 mg b.i.d.,0 n (%)
same,Patients with DLT,[4]; 250 mg b.i.d.,1 (50.0) n (%)
same,DLT by preferred term: Acute kidney injury,[4]; 300 mg b.i.d.,0 n (%)
same,DLT by preferred term: Febrile neutropenia,[4]; 300 mg b.i.d.,0 n (%)
same,DLT by preferred term: Neutropenia,[4]; 300 mg b.i.d.,0 n (%)
same,DLT by preferred term: Neutrophil count decreased,[4]; 300 mg b.i.d.,0 n (%)
same,DLT by preferred term: Pneumonitis,[4]; 300 mg b.i.d.,1 (25.0) n (%)
same,DLT by preferred term: Pyrexia,[4]; 300 mg b.i.d.,0 n (%)
same,DLT by preferred term: Rash,[4]; 300 mg b.i.d.,0 n (%)
same,DLTs per patient: 1,[4]; 300 mg b.i.d.,1 (25.0) n (%)
same,DLTs per patient: 2,[4]; 300 mg b.i.d.,0 n (%)
same,DLTs per patient: ≥3,[4]; 300 mg b.i.d.,0 n (%)
same,Patients with DLT,[4]; 300 mg b.i.d.,1 (25.0) n (%)
same,DLT by preferred term: Acute kidney injury,[4]; 400 mg b.i.d.,1 (25.0) n (%)
same,DLT by preferred term: Febrile neutropenia,[4]; 400 mg b.i.d.,1 (25.0) n (%)
same,DLT by preferred term: Neutropenia,[4]; 400 mg b.i.d.,1 (25.0) n (%)
same,DLT by preferred term: Neutrophil count decreased,[4]; 400 mg b.i.d.,1 (25.0) n (%)
same,DLT by preferred term: Pneumonitis,[4]; 400 mg b.i.d.,0 n (%)
same,DLT by preferred term: Pyrexia,[4]; 400 mg b.i.d.,1 (25.0) n (%)
same,DLT by preferred term: Rash,[4]; 400 mg b.i.d.,1 (25.0) n (%)
same,DLTs per patient: 1,[4]; 400 mg b.i.d.,1 (25.0) n (%)
same,DLTs per patient: 2,[4]; 400 mg b.i.d.,1 (25.0) n (%)
same,DLTs per patient: ≥3,[4]; 400 mg b.i.d.,1 (25.0) n (%)
same,Patients with DLT,[4]; 400 mg b.i.d.,3 (75.0) n (%)
